Laboratory results from ChEMBL document CHEMBL1141659, “Synthesis, properties, and perspectives of gem-diphosphono substituted-thiazoles” (2008).

Columns and labels:
[1] = test system: Rattus norvegicus; test: Antiresorptive activity in thyroidparathyroidectomized sc dosed rat assessed as inhibition of 1,25-dihydroxyvitamin D3-induced hypercalcemia; type: functional
Outline: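 In vivo bone resorption was driven by 1,25-dihydroxyvitamin D3, which induced hypercalcemia in thyroparathyroidectomized (TPTX) rats. ED50 values for inhibition of resorption were determined following an earlier published method.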

[2] = test system: Mus musculus; test: Antiinflammatory activity in delayed type hypersensitivity mouse model assessed as inhibition of granuloma wet weight at 100 mg/kg, sc
[3] = test system: Mus musculus; test: Antiinflammatory activity in delayed type hypersensitivity mouse model assessed as inhibition of granuloma dry weight at 100 mg/kg, sc

Question: O=C1NC(=S)SC1C(c1ccccc1Cl)C(P(=O)(O)O)P(=O)(O)O (stereo not drawn) was tested. Which ED50 [1] did it give?
Answer: 0.08 mg/kg

Question: What about the inhibition in vivo at 100 mg/kg [2] of the same compound?
Answer: 38%

Question: And the inhibition in vivo at 100 mg/kg [3]?
Answer: 44%

Question: With O=[N+]([O-])c1ccc(/C=C(\c2nc3ccccc3s2)C(P(=O)(O)O)P(=O)(O)O)cc1 as the compound, how does the ED50 [1] read?
Answer: 0.115 mg/kg

Question: And the inhibition in vivo at 100 mg/kg [2]?
Answer: 8%

Question: And the inhibition in vivo at 100 mg/kg [3]?
Answer: 10%

Question: How did the ED50 [1] turn out when O=P(O)(O)C(/C(=C/c1ccc(Cl)cc1)c1nc2ccccc2s1)P(=O)(O)O was run?
Answer: 0.118 mg/kg

Question: Which results are given for Cc1ccc(C(C(C#N)c2nc3ccccc3s2)C(P(=O)(O)O)P(=O)(O)O)cc1 (stereo not drawn)?
Answer: ED50 [1]: 0.11 mg/kg; inhibition in vivo at 100 mg/kg [2]: 36%; inhibition in vivo at 100 mg/kg [3]: 38%

Question: With N#CC(c1nc2ccccc2s1)C(c1ccccc1[N+](=O)[O-])C(P(=O)(O)O)P(=O)(O)O (stereo not drawn) as the compound, how does the ED50 [1] read?
Answer: 0.105 mg/kg

Question: What about the inhibition in vivo at 100 mg/kg [2] of the same compound?
Answer: 48%

Question: What about the inhibition in vivo at 100 mg/kg [3] of the same compound?
Answer: 51%

Question: Which results are given for O=C1NC(=S)SC1C(c1ccccc1[N+](=O)[O-])C(P(=O)(O)O)P(=O)(O)O (stereo not drawn)?
Answer: ED50 [1]: 0.088 mg/kg; inhibition in vivo at 100 mg/kg [2]: 42%; inhibition in vivo at 100 mg/kg [3]: 46%

Question: What does the source list for CN(C)c1ccc(/C=C(\c2nc3ccccc3s2)C(P(=O)(O)O)P(=O)(O)O)cc1?
Answer: ED50 [1]: 0.11 mg/kg; inhibition in vivo at 100 mg/kg [2]: 14%; inhibition in vivo at 100 mg/kg [3]: 19%

Question: What does the source list for O=[N+]([O-])c1ccccc1/C=C(\c1nc2ccccc2s1)C(P(=O)(O)O)P(=O)(O)O?
Answer: ED50 [1]: 0.135 mg/kg; inhibition in vivo at 100 mg/kg [2]: 8%; inhibition in vivo at 100 mg/kg [3]: 11%

Question: Which ED50 [1] does the source give for N#CC(c1nc2ccccc2s1)C(c1ccccc1Cl)C(P(=O)(O)O)P(=O)(O)O (stereo not drawn) here?
Answer: 0.09 mg/kg

Question: And the inhibition in vivo at 100 mg/kg [2]?
Answer: 50%

Question: What about the inhibition in vivo at 100 mg/kg [3] of the same compound?
Answer: 41%

Question: O=C1NC(=S)SC1C(c1ccccc1)C(P(=O)(O)O)P(=O)(O)O (stereo not drawn) was tested. Which ED50 [1] did it give?
Answer: 0.077 mg/kg

Question: And the inhibition in vivo at 100 mg/kg [2]?
Answer: 46%

Question: What about the inhibition in vivo at 100 mg/kg [3] of the same compound?
Answer: 39%

Question: Which results are given for CN(C)c1ccc(C(C2SC(=S)NC2=O)C(P(=O)(O)O)P(=O)(O)O)cc1 (stereo not drawn)?
Answer: ED50 [1]: 0.07 mg/kg; inhibition in vivo at 100 mg/kg [2]: 52%; inhibition in vivo at 100 mg/kg [3]: 55%

Question: What does the source list for N#CC(c1nc2ccccc2s1)C(c1ccc(Cl)cc1)C(P(=O)(O)O)P(=O)(O)O (stereo not drawn)?
Answer: ED50 [1]: 0.09 mg/kg; inhibition in vivo at 100 mg/kg [2]: 52%; inhibition in vivo at 100 mg/kg [3]: 53%

Question: For O=C1NC(=S)SC1C(c1ccc([N+](=O)[O-])cc1)C(P(=O)(O)O)P(=O)(O)O (stereo not drawn), which ED50 [1] is on record?
Answer: 0.085 mg/kg

Question: What about the inhibition in vivo at 100 mg/kg [2] of the same compound?
Answer: 43%

Question: And the inhibition in vivo at 100 mg/kg [3]?
Answer: 46%

Question: With CN(C)c1ccc(C(C(C#N)c2nc3ccccc3s2)C(P(=O)(O)O)P(=O)(O)O)cc1 (stereo not drawn) as the compound, how does the ED50 [1] read?
Answer: 0.08 mg/kg

Question: What about the inhibition in vivo at 100 mg/kg [2] of the same compound?
Answer: 53%

Question: What about the inhibition in vivo at 100 mg/kg [3] of the same compound?
Answer: 58%

Question: Which ED50 [1] does the source give for N#CC(c1nc2ccccc2s1)C(c1ccc([N+](=O)[O-])cc1)C(P(=O)(O)O)P(=O)(O)O (stereo not drawn) here?
Answer: 0.095 mg/kg

Question: And the inhibition in vivo at 100 mg/kg [2]?
Answer: 50%

Question: And the inhibition in vivo at 100 mg/kg [3]?
Answer: 38%

Question: With O=P(O)(O)C(/C(=C/c1ccccc1Cl)c1nc2ccccc2s1)P(=O)(O)O as the compound, how does the ED50 [1] read?
Answer: 0.105 mg/kg

Question: What does the source list for O=C1NC(=S)SC1C(c1ccccc1O)C(P(=O)(O)O)P(=O)(O)O (stereo not drawn)?
Answer: ED50 [1]: 0.078 mg/kg; inhibition in vivo at 100 mg/kg [2]: 54%; inhibition in vivo at 100 mg/kg [3]: 51%

Question: Which ED50 [1] does the source give for Cc1ccc(/C=C(\c2nc3ccccc3s2)C(P(=O)(O)O)P(=O)(O)O)cc1 here?
Answer: 0.125 mg/kg

Question: And the inhibition in vivo at 100 mg/kg [2]?
Answer: 6%

Question: What about the inhibition in vivo at 100 mg/kg [3] of the same compound?
Answer: 13%

Question: NCCC(O)(P(=O)(O)O)P(=O)(O)O [PAMIDRONIC ACID] was tested. Which ED50 [1] did it give?
Answer: 0.085 mg/kg

Question: For O=P(O)(O)C(O)(Cc1cccnc1)P(=O)(O)O [RISEDRONIC ACID], which inhibition in vivo at 100 mg/kg [2] is on record?
Answer: 48%

Question: And the inhibition in vivo at 100 mg/kg [3]?
Answer: 44%
